ChEMBL document CHEMBL1130202, “Biologically active heteroarotinoids exhibiting anticancer activity and decreased toxicity” (J Med Chem, 1997)
Active and inactive are the calls of the source. The calls are words filed in the database; no cut-off is given here.

What was measured:
[1] = Mortality rate in mice in mid dose 1; assay type: ADME; details: mouse, in vivo
Summary of the method: (§1)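 Male B6D2F1 mice given compound daily by gavage in corn oil at the stated dose levels, with corn oil vehicle controls. Deaths counted as animals found dead or sacrificed moribund, with day(s) of death recorded. Heteroarotinoid groups ran to day 65 and low-dose reference groups to day 25.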

Mus musculus [2] = species: Mus musculus; assay: Effect of compound on serum triglycerides levels in mice at mid dose 1 on day 36; assay type: functional
Summary of the method: (§2)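 Male B6D2F1 mice were gavaged daily with compound in corn oil at low, mid 1, mid 2 or high dose. Serum triglycerides and circulating white blood cells were measured on the stated day (8, 29, 36, 65). Values are group mean ± SD expressed as % relative to corn-oil vehicle, with significance at p ≤ 0.05.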

[3] = Mortality rate in mice in low dose; assay type: ADME; details: mouse, in vivo; summary of the method: as §1
Mus musculus [4] = species: Mus musculus; assay: Effect of compound on serum Alkaline phosphatase levels in mice at mid dose 2 on day 36; assay type: functional
Summary of the method: (§3)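 Male B6D2F1 mice dosed daily by oral gavage in corn oil at low, mid 1, mid 2 or high dose. Blood sampled on set days (8, 29, 36, 65) for clinical chemistry, serum alkaline phosphatase and triglycerides. Group mean ± SD reported as % relative to vehicle 1; significance p < 0.05 versus corn oil vehicle.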

Mus musculus [5] = species: Mus musculus; assay: Effect of compound on adrenal to body weight ratios in mice at high dose on day 65; assay type: functional
Summary of the method: (§4)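 Male B6D2F1 mice dosed daily by gavage with compound in corn oil; vehicle 1 (corn oil) controls run to termination on day 65. Low, mid 1, mid 2 and high dose groups, with dosage increases partway through the study. Organ-to-body weight ratios (×1000) taken at necropsy on day 65, reported as mean ± SD for 4 to 8 animals and as % difference from vehicle.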

[6] = Mortality rate in mice in high dose; assay type: ADME; details: mouse, in vivo; summary of the method: as §1
Mus musculus [7] = species: Mus musculus; assay: Effect of compound on serum Alkaline phosphatase levels in mice at low dose on day 29; assay type: functional; summary of the method: as §3
Mus musculus [8] = species: Mus musculus; assay: Avoiding pressure on limbs in mice at low dose with Hypervitaminosis; 0/16; assay type: functional, organism-based; details: Limb
Mus musculus [9] = species: Mus musculus; assay: Effect of compound on serum triglycerides levels in mice at mid dose 2 on day 29; assay type: functional; summary of the method: as §2
Mus musculus [10] = species: Mus musculus; assay: Compound total dose to termination (day 25/65) in mid dose 2; assay type: functional
Summary of the method: (§5)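 Male B6D2F1 mice given daily oral gavage in corn oil; dosages increased during the study (day 30 or day 51 depending on compound). Cumulative dose in mg/kg administered up to termination (day 65, or day 25 for TTNPB 0.01/0.05 mg/kg/day groups).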

Mus musculus [11] = species: Mus musculus; assay: Effect of compound on white blood cells levels in mice at high dose on day 65; assay type: functional; summary of the method: as §2
Mus musculus [12] = species: Mus musculus; assay: Compound total dose to termination (day 25/65) in high dose; assay type: functional; summary of the method: as §5
Mus musculus [13] = species: Mus musculus; assay: Avoiding pressure on limbs in mice at mid dose 1 with Hypervitaminosis; 0/16; assay type: functional, organism-based; details: Limb
Mus musculus [14] = species: Mus musculus; assay: Avoiding pressure on limbs in mice at mid dose 2 with Hypervitaminosis; 0/16; assay type: functional, organism-based; details: Limb
Mus musculus [15] = species: Mus musculus; assay: Effect of compound on Spleen to body weight ratios in mice at high dose on day 65; assay type: functional; summary of the method: as §4
Mus musculus [16] = species: Mus musculus; assay: Enlarged spleen in Gross pathological observations in mice with hypervitaminosis A at low dose with gross observations/total number of mice in group; 0/16; assay type: functional, organism-based
Mus musculus [17] = species: Mus musculus; assay: Effect of compound on serum Alkaline phosphatase levels in mice at high dose on day 29; assay type: functional; summary of the method: as §3
Mus musculus [18] = species: Mus musculus; assay: Effect of compound on serum triglycerides levels in mice at low dose on day 36; assay type: functional; summary of the method: as §3
Mus musculus [19] = species: Mus musculus; assay: Enlarged lymph in gross pathological observations in mice with hypervitaminosis A at low dose with gross observations/total number of mice in group; 1/16; assay type: functional, organism-based
Mus musculus [20] = species: Mus musculus; assay: Effect of compound on serum triglycerides levels in mice at mid dose 1 on day 8; assay type: functional; summary of the method: as §2
Mus musculus [21] = species: Mus musculus; assay: Compound total dose to termination (day 25/65) in low dose; assay type: functional; summary of the method: as §5
Mus musculus [22] = species: Mus musculus; assay: Effect of compound on thymus to body weight ratios in mice at high dose on day 65; assay type: functional
Summary of the method: (§6)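 Male B6D2F1 mice were dosed daily by gavage in corn oil, with TTNPB given at 0.1–0.8 or 0.01/0.05 mg/kg/day. Thymus-to-body weight ratio (×1000) was taken at necropsy on day 65 against vehicle 1, or on day 25 for the 0.01/0.05 groups against vehicle 2. Mean ± SD of 4–8 animals, reported as % difference from vehicle.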

Mus musculus [23] = species: Mus musculus; assay: Effect of compound on right testicle to body weight ratios in mice at high dose on day 65; assay type: functional; summary of the method: as §4
Mus musculus [24] = species: Mus musculus; assay: Compound total dose to termination (day 25/65) in mid dose 1; assay type: functional; summary of the method: as §5
Mus musculus [25] = species: Mus musculus; assay: Fracture incidence in mouse at low dose; 0/8
Mus musculus [26] = species: Mus musculus; assay: Average number of fractures per mouse at mid dose 1
Mus musculus [27] = species: Mus musculus; assay: Enlarged spleen in Gross pathological observations in mice with hypervitaminosis A at mid dose 2 with gross observations/total number of mice in group; 6/16
Mus musculus [28] = species: Mus musculus; assay: Effect of compound on serum Alkaline phosphatase levels in mice at mid dose 1 on day 65; assay type: functional; summary of the method: as §3
Mus musculus [29] = species: Mus musculus; assay: Effect of compound on serum Alkaline phosphatase levels in mice at mid dose 1 on day 36; assay type: functional; summary of the method: as §3
Mus musculus [30] = species: Mus musculus; assay: Effect of compound on white blood cells levels in mice at mid dose 2 on day 65; assay type: functional; summary of the method: as §2
Mus musculus [31] = species: Mus musculus; assay: Effect of compound on Spleen to body weight ratios in mice at low dose on day 65; assay type: functional; summary of the method: as §4
Mus musculus [32] = species: Mus musculus; assay: Effect of compound on white blood cells levels in mice at low dose on day 65; assay type: functional; summary of the method: as §2
Mus musculus [33] = species: Mus musculus; assay: Enlarged lymph in gross pathological observations in mice with hypervitaminosis A at mid dose 2 with gross observations/total number of mice in group; 8/16; assay type: functional, organism-based
Mus musculus [34] = assay: Effect of compound on adrenal to body weight ratios in mice at 0.8 mg/kg/day dose; all the animals died by day 65; assay type: functional, organism-based
Mus musculus [35] = assay: Enlarged spleen in gross pathological observations with hypervitaminosis A at 0.05 mg/kg/day dose with gross observations/total number of animals in group; 5/8; assay type: functional, organism-based
Mus musculus [36] = assay: Total dose of 10% weight loss in mice at 0.01 mg/kg/day; assay type: functional
Mus musculus [37] = assay: Effects of retinoids on thymus to body weight ratios in mice at 0.05 mg/kg/day dose
Mus musculus [38] = assay: Total dose of 10% weight loss in mice at 0.05 mg/kg/day; assay type: functional
Mus musculus [39] = assay: Effect of compound on thymus to body weight ratios in mice at 0.2 mg/kg/day dose; all the animals died by day 65; assay type: functional, organism-based; summary of the method: as §6
Mus musculus [40] = assay: Fracture incidents in mouse at 0.2 mg/kg/day; 3/8
Mus musculus [41] = assay: Effect of compound on adrenal to body weight ratios in mice at 0.2 mg/kg/day dose; all the animals died by day 65; assay type: functional, organism-based
Mus musculus [42] = species: Mus musculus; assay: Avoiding pressure on limbs in mice at mid dose 1 with Hypervitaminosis 0/16; assay type: functional, organism-based; details: Limb
Mus musculus [43] = species: Mus musculus; assay: Enlarged lymph in gross pathological observations in mice with hypervitaminosis A at mid dose 1 with gross observations/total number of mice in group; 2/16; assay type: functional, organism-based
Mus musculus [44] = species: Mus musculus; assay: Avoiding pressure on limbs in mice at high dose with Hypervitaminosis; 4/16; assay type: functional, organism-based; details: Limb
Mus musculus [45] = species: Mus musculus; assay: Fracture incidence in mouse at mid dose 2; 4/8

Row | Structure (SMILES) | Mortality [1] | Activity (Mus musculus [2]) | Mortality [3] | Activity (Mus musculus [4]) | Activity (Mus musculus [5]) | Mortality [6] | Activity (Mus musculus [7]) | Activity (Mus musculus [8]) | Activity (Mus musculus [9]) | Total dose (Mus musculus [10]) [mg/kg] | Activity (Mus musculus [11]) | Total dose (Mus musculus [12]) [mg/kg] | Activity (Mus musculus [14]) | Activity (Mus musculus [15]) | Activity (Mus musculus [16]) | Activity (Mus musculus [17]) | Activity (Mus musculus [18]) | Activity (Mus musculus [19]) | Activity (Mus musculus [20]) | Total dose (Mus musculus [21]) [mg/kg] | also measured
1 | CC(/C=C/C=C(\C)c1ccc2c(c1)C(C)(C)CCS2)=C\C(=O)O | 1 day of death | 212.7 | 0 day of death | 75.6 | 2.6 | 0 day of death | 94.9 | inactive | 153.4 | 828.4 | 4.18 | 3106.5 | inactive | 2.6 | inactive | 94.6 | 194.9 | inactive | 97.6 | 207.1 | Activity (Mus musculus [13]): inactive; Activity (Mus musculus [22]): 1.5; Activity (Mus musculus [23]): 2.7; Total dose (Mus musculus [24]): 414.2 mg/kg; Activity (Mus musculus [25]): inactive
2 | C/C(=C\c1ccc(C(=O)O)cc1)c1ccc2c(c1)C(C)(C)CCO2 | 0 day of death |  | 0 day of death | 93.3 |  | 8 day of death |  |  |  |  |  |  |  |  |  | 103.1 |  |  |  |  | Activity (Mus musculus [26]): 1.9; Activity (Mus musculus [27]): Weak activity; Activity (Mus musculus [28]): 123.1; Activity (Mus musculus [29]): 81.5; Activity (Mus musculus [30]): 6.55; Activity (Mus musculus [31]): 3.6; Activity (Mus musculus [32]): 4.27; Activity (Mus musculus [33]): Weak activity
3 | C/C(=C\c1ccc(C(=O)O)cc1)c1ccc2c(c1)C(C)(C)CCC2(C)C |  |  |  |  |  |  |  |  |  |  |  |  |  |  |  |  |  |  |  |  | Activity (Mus musculus [34]): Toxic; Activity (Mus musculus [35]): Weak activity; Dose (Mus musculus [36]): >0.25 mg/kg; Activity (Mus musculus [37]): Toxic; Dose (Mus musculus [38]): 0.4 mg/kg; Activity (Mus musculus [39]): Toxic; Activity (Mus musculus [40]): Weak activity; Activity (Mus musculus [41]): Toxic
4 | CC(/C=C/C=C(\C)c1ccc2c(c1)C(C)(C)CCO2)=C\C(=O)O |  | 202.8 |  |  | 0.4 |  | 96.8 | inactive | 159.3 | 828.4 | 3.7 | 3106.5 | inactive | 3 | inactive |  | 187.1 | inactive | 97.2 | 207.1 | Activity (Mus musculus [42]): inactive; Activity (Mus musculus [26]): 0; Activity (Mus musculus [43]): inactive; Activity (Mus musculus [28]): 127.1; Activity (Mus musculus [22]): 1.3; Activity (Mus musculus [23]): 3; Activity (Mus musculus [30]): 4.51; Total dose (Mus musculus [24]): 414.2 mg/kg; Activity (Mus musculus [31]): 2.3; Activity (Mus musculus [44]): Weak activity; Activity (Mus musculus [25]): inactive; Activity (Mus musculus [45]): Weak activity
